Reference: ChEMBL document CHEMBL2380280, “Xanthates and trithiocarbonates strongly inhibit carbonic anhydrases and show antiglaucoma effects in vivo” (J Med Chem, 2013)
Calls of active or inactive are those of the source. No cut-off for these calls is given here.

Assays:
Carbonic anhydrase 1 = Carbonic anhydrase 1 (Homo sapiens, UniProt P00915); test: Inhibition of recombinant human CA1 cytosolic isoform preincubated for 15 mins by stopped-flow CO2 hydration assay
Carbonic anhydrase 9 = Carbonic anhydrase 9 (Homo sapiens, UniProt Q16790); test: Inhibition of recombinant human CA9 transmembrane isoform preincubated for 15 mins by stopped-flow CO2 hydration assay
Carbonic anhydrase 12 = Carbonic anhydrase 12 (Homo sapiens, UniProt O43570); test: Inhibition of recombinant human CA12 transmembrane isoform preincubated for 15 mins by stopped-flow CO2 hydration assay
Carbonic anhydrase 2 = Carbonic anhydrase 2 (Homo sapiens, UniProt P00918); test: Inhibition of recombinant human CA2 cytosolic isoform preincubated for 15 mins by stopped-flow CO2 hydration assay
Oryctolagus cuniculus [1] = test: Antiglaucoma activity in hypertensive New Zealand albino rabbit model assessed as decrease in carbomer-induced intraocular pressure at 2% administered to eye after 100 mins by tanometric analysis (reference value: 35 to 40 mmHg); type: functional
Method in brief: (§1)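 Adult male New Zealand albino rabbits, 2−2.5 kg. Glaucoma induced by bilateral anterior-chamber injection of 0.1 mL 0.25% carbomer under im tiletamine/zolazepam plus xilazine anaesthesia. Once IOP was stably raised, drug was instilled into one eye and vehicle into the contralateral eye, three animals per drug. IOP was read by Tono-Pen tonometer after oxybuprocaine drops, before dosing and at 30, 60, 90, 120, 240 and 300 min.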

Oryctolagus cuniculus [2] = test: Antiglaucoma activity in hypertensive New Zealand albino rabbit model assessed as decrease in carbomer-induced intraocular pressure at 2% administered to eye after > 250 mins by tanometric analysis; type: functional, organism-based; method in brief: as §1
Oryctolagus cuniculus [3] = test: Antiglaucoma activity in normotensive New Zealand rabbit model assessed as decrease in intraocular pressure at 2% administered to eye vitreous by tanometric analysis; type: functional
Oryctolagus cuniculus [4] = test: Antiglaucoma activity in hypertensive New Zealand albino rabbit model assessed as decrease in carbomer-induced intraocular pressure at 2% administered to eye measured up to 200 to 250 mins by tanometric analysis; type: functional, organism-based; method in brief: as §1
Oryctolagus cuniculus [5] = test: Antiglaucoma activity in hypertensive New Zealand albino rabbit model assessed as decrease in carbomer-induced intraocular pressure at 2% administered to eye after 50 to 100 mins by tanometric analysis (reference value: 35 to 40 mmHg); type: functional; method in brief: as §1
Oryctolagus cuniculus [6] = test: Antiglaucoma activity in normotensive New Zealand rabbit model assessed as decrease in intraocular pressure administered to eye vitreous by tanometric analysis; type: functional, organism-based
Oryctolagus cuniculus [7] = test: Antiglaucoma activity in hypertensive New Zealand albino rabbit model assessed as decrease in carbomer-induced intraocular pressure at 2% administered to eye after 150 mins by tanometric analysis; type: functional, organism-based; method in brief: as §1

Sequence of Carbonic anhydrase 12 (O43570 whole entry, canonical isoform): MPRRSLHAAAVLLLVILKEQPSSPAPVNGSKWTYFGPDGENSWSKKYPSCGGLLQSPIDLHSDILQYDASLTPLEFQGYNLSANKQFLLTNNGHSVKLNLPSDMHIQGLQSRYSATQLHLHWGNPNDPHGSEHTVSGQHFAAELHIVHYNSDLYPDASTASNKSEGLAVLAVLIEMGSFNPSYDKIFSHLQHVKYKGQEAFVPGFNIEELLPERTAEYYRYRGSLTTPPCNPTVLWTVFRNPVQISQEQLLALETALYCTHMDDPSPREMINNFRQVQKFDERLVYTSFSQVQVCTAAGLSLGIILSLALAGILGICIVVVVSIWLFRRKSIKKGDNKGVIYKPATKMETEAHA
Sequence of Carbonic anhydrase 1 (P00915 whole entry, canonical isoform): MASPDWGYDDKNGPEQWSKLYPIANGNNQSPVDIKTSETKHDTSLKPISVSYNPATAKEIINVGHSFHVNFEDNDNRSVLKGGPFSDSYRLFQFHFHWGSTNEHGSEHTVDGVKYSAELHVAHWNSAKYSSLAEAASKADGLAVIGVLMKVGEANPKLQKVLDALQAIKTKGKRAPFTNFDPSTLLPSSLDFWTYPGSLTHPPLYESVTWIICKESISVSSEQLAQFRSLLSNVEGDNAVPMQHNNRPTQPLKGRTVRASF

S=C(S)OC1CCCC1
Ki (Carbonic anhydrase 1): 532 nM
Ki (Carbonic anhydrase 9): 47.2 nM
Ki (Carbonic anhydrase 12): 74.7 nM
Ki (Carbonic anhydrase 2): 366 nM

CCCCCCCCOC(=S)S
Ki (Carbonic anhydrase 9): 72.1 nM

S=C(S)OC1CCCCC1
Ki (Carbonic anhydrase 9): 78.8 nM

S=C(S)SCc1ccccc1
Ki (Carbonic anhydrase 9): 7.8 nM

COC(=S)S
Ki (Carbonic anhydrase 9): 631 nM

S=C(S)OC1CC2CC1C1CCCC21 (centres undefined)
Ki (Carbonic anhydrase 1): 63.4 nM
Ki (Carbonic anhydrase 9): 643 nM
Ki (Carbonic anhydrase 12): 835 nM
Ki (Carbonic anhydrase 2): 6.6 nM

S=C(S)OCC12CC3CC(CC(C3)C1)C2
Ki (Carbonic anhydrase 9): 776 nM

CCOC(=S)S
Ki (Carbonic anhydrase 9): 566 nM

N#CNC(=S)S
Ki (Carbonic anhydrase 9): 678 nM

CC(C)OC(=S)S
Ki (Carbonic anhydrase 9): 531 nM

S=C([S-])OCC(c1ccccc1)c1ccccc1.[K+]
Ki (Carbonic anhydrase 9): 58 nM
Activity (Oryctolagus cuniculus [1]): 12 mmHg
Activity (Oryctolagus cuniculus [2]): Active
Activity (Oryctolagus cuniculus [3]): 1 mmHg
Activity (Oryctolagus cuniculus [4]): Active

CCCCCOC(=S)S
Ki (Carbonic anhydrase 9): 403 nM

CN(C)CCOC(=S)S
Ki (Carbonic anhydrase 9): 760 nM

CN(C)CCOCCOC(=S)[S-].[K+]
Activity (Oryctolagus cuniculus [5]): 4 mmHg
Ki (Carbonic anhydrase 9): 831 nM
Activity (Oryctolagus cuniculus [3]): 1 mmHg
Activity (Oryctolagus cuniculus [4]): Active

S=C([S-])OCCc1ccccn1.[K+]
Activity (Oryctolagus cuniculus [5]): 4 mmHg
Ki (Carbonic anhydrase 9): 4.3 nM
Activity (Oryctolagus cuniculus [3]): 1 mmHg
Activity (Oryctolagus cuniculus [4]): Active

S=C(S)OCc1ccccc1
Ki (Carbonic anhydrase 9): 8.1 nM

S=C([S-])OCCC12CC3CC(CC(C3)C1)C2.[K+]
Activity (Oryctolagus cuniculus [5]): 4 mmHg
Ki (Carbonic anhydrase 9): 779 nM
Activity (Oryctolagus cuniculus [3]): 1 mmHg
Activity (Oryctolagus cuniculus [4]): Active

CC(C)(C)OC(=O)NCCCCOC(=S)[S-].[K+]
Activity (Oryctolagus cuniculus [5]): 4 mmHg
Ki (Carbonic anhydrase 9): 622 nM
Activity (Oryctolagus cuniculus [3]): 1 mmHg
Activity (Oryctolagus cuniculus [4]): Active

CC(C)CCOC(=S)S
Ki (Carbonic anhydrase 9): 322 nM

CC(C)(C)OC(=O)NCCCCCCOC(=S)S
Ki (Carbonic anhydrase 9): 765 nM

CCN[C@H]1C[C@H](C)S(=O)(=O)c2sc(S(N)(=O)=O)cc21
Activity (Oryctolagus cuniculus [6]): inactive
Activity (Oryctolagus cuniculus [7]): inactive
